Experimental data from different studies.
Each line is one published result; the experiments were not run side by side.
Target: MAP/microtubule affinity-regulating kinase 3 (MARK3, Homo sapiens, UniProt P27448)

Compound	test	test system	setting	endpoint	value
C[C@H](NC(=O)c1cnc2n1[C@](C)(Cc1ccc(C#N)cc1)C(=O)N2c1cc(Cl)c(F)c(Cl)c1)C(=O)NC1(c2ccccn2)CC1	cell-free assay, competition with immobilised ligand	–	1 µM	remaining binding	92%
COc1cccc2c(NCc3ccccc3)nc(-n3c(N)nc4ccccc43)nc12	target engagement in cells, inhibitor, chemoproteomics	–	20 mM	inhibition	-1%
Nc1nc(Nc2ccccc2)sc1C(=O)c1c(F)cccc1F	enzyme activity, inhibitor	–	10 µM	remaining activity	25%
NS(=O)(=O)c1ccc(CNc2ccnc(Nc3cccc(CN4CCOCC4)c3)n2)cc1	enzyme activity, inhibitor, radiometric	–	1 µM	remaining activity	113%
CSc1cccnc1N1CCN(Cc2nc3ccccc3[nH]2)CC1	cell-free assay, competition with immobilised ligand	–	1 µM	remaining binding	98%
O=C(NCCCNc1nc(Nc2cccc(CN3CCOCC3)c2)ncc1C1CC1)C1CCC1	enzyme activity, inhibitor, radiometric	–	1 µM	remaining activity	-1%
Oc1ccc(-c2nc(-c3ccncc3)c(-c3ccc(F)cc3)[nH]2)cc1	cell-free assay	–	0.5 µM	remaining signal	105%
O=C(NS(=O)(=O)c1ccc(NCC2CCOCC2)c([N+](=O)[O-])c1)c1ccc(N2CCN(Cc3ccc(C(F)(F)F)cc3-c3ccc(Cl)cc3)CC2)cc1Oc1cnc2[nH]ccc2c1	cell-free assay, competition with immobilised ligand	–	1 µM	remaining binding	100%
Cc1nn(CC(F)(F)F)cc1Nc1ncc(Br)c(NCCc2cnc[nH]2)n1	enzyme activity, inhibitor, radiometric	–	1 µM	remaining activity	68%
CC/C(=N\NC(=O)NCc1cccc(O)c1)c1ccc(O)c(C)c1O	enzyme activity, inhibitor	–	0.1 µM	inhibition	-16.8%
Cn1nc(C(F)(F)F)cc1-c1cnc(N2CCc3cc(S(=O)(=O)Nc4c(F)cc(Cl)cc4F)cc(N4CCCC4=O)c32)nc1	binding, competition with immobilised ligand	–	1 µM	remaining binding	12%
CNc1cc(Oc2cc(C(=O)Nc3cc(N4CCN(C)CC4)cc(C(F)(F)F)c3)ccc2C)ncn1	target engagement in cells, inhibitor, chemoproteomics	Huh-7	1 µM	inhibition	-18.5%
COc1cc2ncnc(Nc3ccc(Oc4ccccc4)c(C)c3C)c2cc1OC	enzyme activity, inhibitor	–	1 µM	inhibition	-4%
CCS(=O)(=O)c1cc2cc(C[C@](O)(CC(C)(C)c3ccc(F)cc3C(N)=O)C(F)(F)F)[nH]c2cn1	cell-free assay, competition with immobilised ligand	–	1 µM	remaining binding	100%
Cc1nn(CC(F)(F)F)cc1Nc1nccc(NCCc2cnc[nH]2)n1	enzyme activity, inhibitor, radiometric	–	1 µM	remaining activity	126%
O=C(CSc1nc2nccnc2c(=O)n1CCc1ccccc1)Nc1nccs1	enzyme activity, inhibitor	–	10 µM	inhibition	7%
CN(C)c1ncnc(-c2ccc3nc(Nc4cc(CN5CCN(C(=O)CC(F)(F)F)CC5)ccn4)[nH]c3c2)c1Cl	cell-free assay, competition with immobilised ligand	–	1 µM	remaining binding	100%
CN1CC(Oc2cnc(C#N)cc2-c2ccn3nc(NC(=O)C4CC4)cc3c2)C1	enzyme activity, inhibitor	–	1 µM	inhibition	17%
c1cc(CN2CCOCC2)cc(Nc2ncc(C3CC3)c(NCCc3c[nH]cn3)n2)c1	enzyme activity, inhibitor, radiometric	–	1 µM	remaining activity	0%
N#CCCc1ccc2c(c1)-c1[nH]c3ccc([N+](=O)[O-])cc3c1CC(=O)N2	cell-free assay	–	0.5 µM	remaining signal	67.3%
Cc1nn(CC(F)(F)F)cc1Nc1ncc(C2CC2)c(NCCc2c[nH]cn2)n1	enzyme activity, inhibitor, radiometric	–	1 µM	remaining activity	96%
CN(C)C(=O)Cn1cc(-c2nc(C3(c4ccc(-c5cnc(N)nc5)cc4)CC3)no2)cn1	cell-free assay, competition with immobilised ligand	–	1 µM	remaining binding	100%
CCCS(=O)(=O)Nc1ccc(F)c(C(=O)c2c[nH]c3ncc(-c4ccc(Cl)cc4)cc23)c1F	enzyme activity, inhibitor	–	1 µM	inhibition	< 10%
FC(F)(F)Oc1cccc(-c2cnc3ccc(-c4ccncc4)nn23)c1	enzyme activity, inhibitor, radiometric	–	1 µM	activity vs control	91%
C[C@H](c1ccnc(Nc2nc3ccc(-c4cc(N(C)C)ncn4)cc3[nH]2)c1)N1CCN(C(=O)CC(F)(F)F)CC1	cell-free assay, competition with immobilised ligand	–	0.1 µM	remaining binding	100%
O=C(NCCCNc1nc(Nc2cccc(NC(=O)N3CCCC3)c2)ncc1C1CC1)C1CCC1	enzyme activity, inhibitor, radiometric	–	1 µM	remaining activity	0%
c1ccc(CNc2nc(N3CCOc4ccccc43)nc3c2CCCC3)cc1	target engagement in cells, inhibitor, chemoproteomics	–	20 mM	inhibition	3%
O=C1NC(=O)c2cc(Nc3ccc(F)cc3)c(Nc3ccc(F)cc3)cc21	cell-free assay	–	0.5 µM	remaining signal	90.8%
O=C(Nc1cccc(Nc2ncc(Br)c(NCCc3cnc[nH]3)n2)c1)N1CCCC1	enzyme activity, inhibitor, radiometric	–	1 µM	remaining activity	-1%
